According to ChEMBL document CHEMBL1127424, “7-azetidinylquinolones as antibacterial agents. 2. Synthesis and biological activity of 7-(2,3-disubstituted-1-azetidinyl)-4-oxoquinoline- and -1,8-naphthyridine-3-carboxylic acids. Properties and structure-activity relationships of quinolones with an azetidine moiety” (J Med Chem, 1994):
Values after ≈ are worked out from the molar mass of the structure shown.

What was measured:
Mus musculus [1] = assay: Evaluation of efficacy on systemic infections Staphylococcus aureus HS-93, after oral administration in mice; assay type: functional
Method in brief: (§1)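 Single oral dose given immediately after infection, one of four doses per group, chosen from in vitro activity. Survival scored after one week. ED50 (total mg/kg protecting 50%) interpolated from survival rates.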

Klebsiella pneumoniae = assay: In vitro minimum inhibitory concentration to inhibit Klebsiella pneumoniae ATCC 10031; assay type: functional
Method in brief: (§2)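 Serial 2-fold agar dilution in Mueller Hinton medium, run alongside a reference quinolone. Inoculum adjusted to 10⁸ cfu/mL; compound range 0.007–16 μg/mL.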

Pseudomonas aeruginosa = assay: In vitro minimum inhibitory concentration for Pseudomonas aeruginosa ATCC 10145; assay type: functional; method in brief: as §2
Staphylococcus aureus = assay: In vitro minimum inhibitory concentration for Staphylococcus aureus ATCC 25178; assay type: functional; method in brief: as §2
Proteus vulgaris = assay: In vitro minimum inhibitory concentration for Proteus vulgaris ATCC 8427; assay type: functional; method in brief: as §2
Enterococcus faecalis = assay: In vitro minimum inhibitory concentration for Streptococcus faecalis ATCC 10541; assay type: functional; method in brief: as §2
Escherichia coli = assay: In vitro minimum inhibitory concentration for Escherichia coli ATCC 10799; assay type: functional; method in brief: as §2
Bacillus cereus = assay: In vitro minimum inhibitory concentration for Bacillus cereus ATCC 11778; assay type: functional; method in brief: as §2
[2] = test system: Staphylococcus epidermidis; assay: In vitro minimum inhibitory concentration for Staphylococcus epidermidis ATCC 155-1; assay type: functional; method in brief: as §2
Mus musculus [3] = assay: Evaluation of efficacy on systemic infections Pseudomonas aeruginosa HS-116, after oral administration in mice; assay type: functional; method in brief: as §1
Enterobacter cloacae = assay: In vitro minimum inhibitory concentration for Enterobacter cloacae ATCC 23355; assay type: functional
[4] = AUC (0-4 hr) ug/ml/h; assay type: ADME, cell-free; parameters: time < 4 hr; concentration or dose not given beside the values; settings: plasma
Method in brief: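 Mice dosed once orally at 50 mg/kg; blood taken from groups of six mice at 0.5, 1, 2 and 4 h. Serum drug assayed by disk agar diffusion bioassay (Bacillus subtilis ATCC 6633 on Seed Agar, 37 °C, 18 h), giving total activity.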

Morganella morganii = assay: In vitro minimum inhibitory concentration for Morganella morganii ATCC 8019; assay type: functional; method in brief: as §2
Bacillus subtilis = assay: In vitro minimum inhibitory concentration for Bacillus subtilis ATCC 6633; assay type: functional; method in brief: as §2
Mus musculus [5] = assay: Evaluation of efficacy on systemic infections Escherichia coli HM-42, after oral administration in mice; assay type: functional; method in brief: as §1
[6] = HPLC capacity factor (k'); assay type: ADME
Method in brief: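 Ion-pair reversed-phase HPLC on ODS-2 (10 μm) at 45 °C. Mobile phase: 10 mM sodium heptanesulfonate plus 50 mM KH2PO4 (pH 3.5)–methanol 45:55, 1 mL/min. Samples at 100 μg/mL in DMF, injected in duplicate, UV 280 nm. k' = (tR − t0)/t0.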

[7] = Solubility (buffer pH 7.4); assay type: physicochemical; settings: read-out: S
Method in brief: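 Excess solid shaken in 0.05 M phosphate buffer pH 7.4 for 24 h at 25 °C. Suspension filtered through 0.22 μm, discarding the first portion. Filtrate diluted in 0.1 N HCl or 0.1 N NaOH and read by UV at the compound's absorbance maximum.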

[8] = Measured ionization constant (pKa); assay type: physicochemical; settings: read-out: pKa1
Method in brief: (§3)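 Spectrophotometric titration at 20 ± 1 °C, 0.1 M ionic strength, pH varied with H2SO4 or NaOH made up in the compound stock. Absorbance followed at compound-specific wavelengths chosen from 200–400 nm scans. pKa1 and pKa2 taken as the inflection points of the two-step absorbance vs pH curve.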

[9] = Dissociation constant (pKa); assay type: physicochemical; settings: read-out: pKa2; method in brief: as §3

| Structure (SMILES) | ED50 (Mus musculus [1]) | MIC (Klebsiella pneumoniae) | MIC (Pseudomonas aeruginosa) | MIC (Staphylococcus aureus) | MIC (Proteus vulgaris) | MIC (Enterococcus faecalis) | MIC (Escherichia coli) | MIC (Bacillus cereus) | MIC [2] | ED50 (Mus musculus [3]) | MIC (Enterobacter cloacae) | AUC [4] | MIC (Morganella morganii) | MIC (Bacillus subtilis) | ED50 (Mus musculus [5]) | Log k' [6] | solubility [7] | pKa [8] | pKa [9] |
| --- | --- | --- | --- | --- | --- | --- | --- | --- | --- | --- | --- | --- | --- | --- | --- | --- | --- | --- | --- |
| C[C@H]1[C@@H](N)CN1c1cc2c(cc1F)c(=O)c(C(=O)O)cn2C1CC1 | 36.7 mg/kg | 0.03 µg/mL (≈ 0.0905 µM) | 0.5 µg/mL (≈ 1.51 µM) | 0.12 µg/mL (≈ 0.362 µM) | 0.06 µg/mL (≈ 0.181 µM) | 0.5 µg/mL (≈ 1.51 µM) | 0.06 µg/mL (≈ 0.181 µM) | 0.06 µg/mL (≈ 0.181 µM) | 0.06 µg/mL (≈ 0.181 µM) | 277 mg/kg | 0.03 µg/mL (≈ 0.0905 µM) | 3700 ng·h/mL | 0.03 µg/mL (≈ 0.0905 µM) | 0.03 µg/mL (≈ 0.0905 µM) | 20 mg/kg | 0.0457 | 6.1 µg/mL (≈ 18.4 µM) |  |  |
| C[C@@H]1[C@@H](CN)CN1c1cc2c(cc1F)c(=O)c(C(=O)O)cn2C1CC1 | 95 mg/kg | 0.06 µg/mL (≈ 0.174 µM) | 2 µg/mL (≈ 5.79 µM) | 0.25 µg/mL (≈ 0.724 µM) | 1 µg/mL (≈ 2.9 µM) | 1 µg/mL (≈ 2.9 µM) | 0.12 µg/mL (≈ 0.347 µM) | 1 µg/mL (≈ 2.9 µM) | 0.25 µg/mL (≈ 0.724 µM) | 355 mg/kg | 0.12 µg/mL (≈ 0.347 µM) | 0 ng·h/mL | 1 µg/mL (≈ 2.9 µM) | 0.06 µg/mL (≈ 0.174 µM) | 60.5 mg/kg | -0.0607 |  |  |  |
| C[C@H]1[C@H](N)CN1c1nc2c(cc1F)c(=O)c(C(=O)O)cn2-c1ccc(F)cc1F | 8.9 mg/kg | 0.06 µg/mL (≈ 0.148 µM) | 1 µg/mL (≈ 2.47 µM) | 0.12 µg/mL (≈ 0.297 µM) | 1 µg/mL (≈ 2.47 µM) | 1 µg/mL (≈ 2.47 µM) | 0.25 µg/mL (≈ 0.618 µM) | 0.25 µg/mL (≈ 0.618 µM) | 0.25 µg/mL (≈ 0.618 µM) | 140 mg/kg | 0.12 µg/mL (≈ 0.297 µM) | 25800 ng·h/mL | 0.25 µg/mL (≈ 0.618 µM) | 0.06 µg/mL (≈ 0.148 µM) | 3.3 mg/kg | 0.1417 | 10.4 µg/mL (≈ 25.7 µM) |  |  |
| CN(C)C1(C)CN(c2c(F)cc3c(=O)c(C(=O)O)cn(C4CC4)c3c2F)C1 |  |  |  |  |  |  |  |  |  |  |  |  |  |  |  | 0.604 | 23.6 µg/mL (≈ 62.5 µM) | 6.05 | 8.12 |
| CC1(N)CN(c2c(F)cc3c(=O)c(C(=O)O)cn(C4CC4)c3c2Cl)C1 |  |  |  |  |  |  |  |  |  |  |  |  |  |  |  | 0.1061 | 1.7 µg/mL (≈ 4.65 µM) | 6.08 | 8.45 |
| C[C@H]1[C@H](N)CN1c1cc2c(cc1F)c(=O)c(C(=O)O)cn2-c1ccc(F)cc1 | 7.5 mg/kg | 0.015 µg/mL (≈ 0.0389 µM) | 1 µg/mL (≈ 2.59 µM) | 0.25 µg/mL (≈ 0.649 µM) | 0.25 µg/mL (≈ 0.649 µM) | 0.5 µg/mL (≈ 1.3 µM) | 0.12 µg/mL (≈ 0.311 µM) | 0.25 µg/mL (≈ 0.649 µM) | 0.25 µg/mL (≈ 0.649 µM) | 109 mg/kg | 0.06 µg/mL (≈ 0.156 µM) | 16900 ng·h/mL | 0.06 µg/mL (≈ 0.156 µM) | 0.06 µg/mL (≈ 0.156 µM) | 2.9 mg/kg | 0.0755 |  |  |  |
| CN(C)C1CN(c2cc3c(cc2F)c(=O)c(C(=O)O)cn3C2CC2)C1 |  |  |  |  |  |  |  |  |  |  |  |  |  |  |  | 0.482 |  | 6.44 | 7.81 |
| CNC1CN(c2cc3c(cc2F)c(=O)c(C(=O)O)cn3C2CC2)C1 |  |  |  |  |  |  |  |  |  |  |  |  |  |  |  | 0.0215 |  | 6.54 | 8.56 |
| CN(C)C1CN(c2c(F)cc3c(=O)c(C(=O)O)cn(C4CC4)c3c2F)C1 |  |  |  |  |  |  |  |  |  |  |  |  |  |  |  | 0.584 | 58 µg/mL (≈ 160 µM) | 6 | 8.14 |
| CC1(N)CN(c2cc3c(cc2F)c(=O)c(C(=O)O)cn3C2CC2)C1 |  |  |  |  |  |  |  |  |  |  |  |  |  |  |  | -0.1249 |  | 6.58 | 8.55 |
| C[C@H]1[C@H](N)CN1c1c(F)cc2c(=O)c(C(=O)O)cn(-c3ccc(F)cc3)c2c1F | 5.7 mg/kg | 0.12 µg/mL (≈ 0.298 µM) | 2 µg/mL (≈ 4.96 µM) | 0.25 µg/mL (≈ 0.62 µM) | 0.5 µg/mL (≈ 1.24 µM) | 2 µg/mL (≈ 4.96 µM) | 0.12 µg/mL (≈ 0.298 µM) | 0.25 µg/mL (≈ 0.62 µM) | 0.12 µg/mL (≈ 0.298 µM) | 54.6 mg/kg | 0.12 µg/mL (≈ 0.298 µM) | 31400 ng·h/mL | 0.25 µg/mL (≈ 0.62 µM) | 0.12 µg/mL (≈ 0.298 µM) | 2.5 mg/kg | 0.1875 | 11.2 µg/mL (≈ 27.8 µM) |  |  |
| C[C@H]1[C@H](N)CN1c1cc2c(cc1F)c(=O)c(C(=O)O)cn2C1CC1 | 22.3 mg/kg | 0.03 µg/mL (≈ 0.0905 µM) | 0.25 µg/mL (≈ 0.754 µM) | 0.12 µg/mL (≈ 0.362 µM) | 0.06 µg/mL (≈ 0.181 µM) | 0.25 µg/mL (≈ 0.754 µM) | 0.03 µg/mL (≈ 0.0905 µM) | 0.06 µg/mL (≈ 0.181 µM) | 0.12 µg/mL (≈ 0.362 µM) | 108 mg/kg | 0.03 µg/mL (≈ 0.0905 µM) | 9200 ng·h/mL | 0.03 µg/mL (≈ 0.0905 µM) | 0.03 µg/mL (≈ 0.0905 µM) | 3.5 mg/kg | -0.0132 | 9.9 µg/mL (≈ 29.9 µM) | 6.46 |  |
